Calls of active or inactive are those of the source. No cut-off for these calls is given here.
How the values were obtained:
[1] = Cmax in Sprague-Dawley rat at 6 mg/kg, iv by UPLC-MS/MS analysis; assay type: ADME, organism-based; design: dose 6 mg/kg, route intravenous; details: in vivo
How it was run: (§1)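 Male SD rats, 200-250 g, fasted 12 h with water, n=6. Oral dose of 12 mg/kg as JBP485 equivalent; dose-effect arms at 12 and 100 mg/kg. JBP485 given iv at 6 mg/kg as the reference. Jugular blood taken at 0.083-10 h. Plasma JBP485 by UPLC-MS/MS. Absolute F = (AUCpo×Div)/(AUCiv×Dpo)×100%, using AUC0-t.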

[2] = AUC (0 to t) in Beagle dog at 12 mg/kg, po by UPLC-MS/MS analysis; assay type: ADME, organism-based, Canis lupus familiaris; details: in vivo
How it was run: (§2)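 Male beagle dogs, 2 years old, 8-10 kg, n=6. Single oral dose of 12 mg/kg (prodrug dosed as JBP485 equivalent) given in aqueous solution. Jugular venipuncture blood taken at 0.167-8 h into sodium heparin tubes. Plasma JBP485 measured by UPLC-MS/MS; AUC0-t and Cmax from the concentration-time profiles.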

[3] = Cmax in Beagle dog at 12 mg/kg, po by UPLC-MS/MS analysis; assay type: ADME, organism-based, Canis lupus familiaris; design: dose 12 mg/kg, route oral; details: in vivo; how it was run: as §2
[4] = Terminal half life in Beagle dog at 12 mg/kg, po by UPLC-MS/MS analysis; assay type: ADME, organism-based, Canis lupus familiaris; details: in vivo, read-out: beta t1/2 (converted)
How it was run: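 Male beagle dogs, 2 years old, 8–10 kg, dosed orally at 12 mg/kg (prodrug calculated as JBP485) in aqueous solution. Jugular blood taken 0.167–8 h into heparin, centrifuged, plasma JBP485 by UPLC-MS/MS; n=6.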

[5] = biological target: T1, Solute carrier family 15 member 1 (Homo sapiens, UniProt P46059); assay: Substrate activity at PEPT1 in human Caco2 cells assessed as inhibition of Gly-Sar uptake by LC-MS/MS analysis; assay type: cell-based
T1 sequence (P46059 whole entry): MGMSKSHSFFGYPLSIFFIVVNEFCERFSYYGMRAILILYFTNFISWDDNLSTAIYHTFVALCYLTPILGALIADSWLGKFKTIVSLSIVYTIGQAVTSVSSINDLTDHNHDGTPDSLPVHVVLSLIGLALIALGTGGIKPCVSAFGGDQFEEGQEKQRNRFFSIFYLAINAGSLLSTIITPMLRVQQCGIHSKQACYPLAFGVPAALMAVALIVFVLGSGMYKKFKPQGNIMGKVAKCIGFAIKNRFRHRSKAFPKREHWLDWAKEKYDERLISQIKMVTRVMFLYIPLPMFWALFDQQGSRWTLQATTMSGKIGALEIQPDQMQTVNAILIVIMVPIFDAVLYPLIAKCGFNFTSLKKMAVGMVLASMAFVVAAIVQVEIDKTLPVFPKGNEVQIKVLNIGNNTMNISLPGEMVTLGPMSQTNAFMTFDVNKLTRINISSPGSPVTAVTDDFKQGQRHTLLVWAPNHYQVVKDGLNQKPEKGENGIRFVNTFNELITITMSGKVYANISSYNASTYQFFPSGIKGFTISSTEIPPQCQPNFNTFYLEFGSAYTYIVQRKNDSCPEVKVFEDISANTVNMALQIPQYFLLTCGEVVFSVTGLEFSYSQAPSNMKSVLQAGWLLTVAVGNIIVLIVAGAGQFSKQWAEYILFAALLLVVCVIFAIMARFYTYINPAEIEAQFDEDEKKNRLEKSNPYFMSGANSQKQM
How it was run: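 Caco-2 cells with 0.5 mM Gly-Sar probe substrate and competitor at 0.5–50 mM. IC50 by nonlinear fitting; n=3.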

Rattus norvegicus [6] = assay: (§3) Anti-hepatitis activity in ANIT-induced Sprague-Dawley rat model of liver injury assessed as reduction in hepatocellular edema at 6.25 to 12.5 mg/kg, ip administered 30 mins prior to ANIT challenge and subsequent dosing at 8, 22, 32, and 46 hrs post ANIT challenge and measured 48 hrs post ANIT challenge by H and E staining-based assay; assay type: functional, organism-based
How it was run: (§4)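 ANIT 50 mg/kg ip liver-injury model in male SD rats, 6 per group. Oral or ip treatment at 30 min before and 8, 22, 32 and 46 h after ANIT. Liver excised at 48 h, fixed in 4% formalin, stained with H&E, and examined microscopically for hepatocellular edema and necrosis.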

Rattus norvegicus [7] = assay: as §3, with “liver necrosis” for “hepatocellular edema”, “25” for “12.5”, “po” for “ip”; assay type: functional, organism-based; how it was run: as §4
Rattus norvegicus [8] = assay: as §3, with “serum aspartate aminotransferase level” for “hepatocellular edema”, “challenge” for “challenge by H and E staining-based assay”; assay type: functional, organism-based
How it was run: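 ANIT (50 mg/kg ip, olive oil) cholestatic liver injury in male SD rats, 6 per group. Oral or ip dosing (UDCA 100 mg/kg po in CMC-Na) at 30 min before and 8, 22, 32 and 46 h after ANIT. Serum collected at 48 h from the abdominal aorta; ALT and AST activities measured with kits.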

[9] = Terminal half life in Sprague-Dawley rat assessed as JBP485 level at 100 mg/kg, po by LC-MS/MS analysis; assay type: ADME, organism-based; details: in vivo
How it was run: (§5)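 Male SD rats (200–250 g) fasted 12 h, given JBP485 or prodrug (calculated as JBP485) orally at 12 or 100 mg/kg. Jugular blood sampled 0.083–10 h, plasma JBP485 by UPLC-MS/MS; n=6.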

[10] = Tmax in Sprague-Dawley rat assessed as JBP485 level at 100 mg/kg, po by LC-MS/MS analysis; assay type: ADME, organism-based; details: in vivo; how it was run: as §5
[11] = AUC (0 to t) in Sprague-Dawley rat assessed as JBP485 level at 12 mg/kg, po by LC-MS/MS analysis; assay type: ADME, organism-based; details: in vivo; how it was run: as §1
[12] = Tmax in Sprague-Dawley rat assessed as JBP485 level at 12 mg/kg, po by LC-MS/MS analysis; assay type: ADME, organism-based; details: in vivo; how it was run: as §5
[13] = Terminal half life in Sprague-Dawley rat assessed as JBP485 level at 12 mg/kg, po by LC-MS/MS analysis; assay type: ADME, organism-based; details: in vivo; how it was run: as §5
[14] = Ratio of half-life in pH 7.2 phosphate buffer to half-life in Sprague-Dawley rat liver homogenates; assay type: ADME, tissue-based; details: tissue homogenate
[15] = Cmax in Sprague-Dawley rat assessed as JBP485 level at 12 mg/kg equiv of JBP485 administered orally by UPLC-MS/MS analysis; assay type: ADME, organism-based; design: dose 12 mg/kg, route oral; details: in vivo, po; how it was run: as §1
[16] = Terminal half-life in Sprague-Dawley rat assessed as JBP485 level at 12 mg/kg equiv of JBP485 administered orally by UPLC-MS/MS analysis; assay type: ADME, organism-based; details: in vivo, po
How it was run: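 Fasted male SD rats (200–250 g), oral 12 mg/kg (prodrugs calculated as JBP485). Jugular blood 0.083–10 h, centrifuged, plasma JBP485 by UPLC-MS/MS; n=6.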

[17] = Oral bioavailability in Sprague-Dawley rat assessed as JBP485 level at 12 mg/kg equiv of JBP485 by UPLC-MS/MS analysis; assay type: ADME, organism-based; details: in vivo; how it was run: as §1
[18] = Cmax in Beagle dog assessed as JBP485 level at 12 mg/kg equiv of JBP485 administered orally by UPLC-MS/MS analysis; assay type: ADME, organism-based, Canis lupus familiaris; design: dose 12 mg/kg, route oral; details: in vivo, po; how it was run: as §2
Rattus norvegicus [19] = assay: as §3, with “3.125” for “6.25”, “25” for “12.5”, “po” for “ip”; assay type: functional, organism-based; how it was run: as §4

| Cmax [1] [nM/ml] | AUCt [2] [nM/ml.hr] | Cmax [3] [nM/ml] | half-life [4] [h] | Ki [5] [mM] | beta t1/2 [9] [h] | Tmax [10] [h] | AUCt [11] [nM/ml.hr] | Tmax [12] [h] | beta t1/2 [13] [h] | Ratio [14] | Cmax [15] [µM] | beta t1/2 [16] [h] | F [17] [%] | Cmax [18] [nM/ml] | Compound | Activity (Rattus norvegicus [6]) | Activity (Rattus norvegicus [7]) | Activity (Rattus norvegicus [8]) | Activity (Rattus norvegicus [19]) |
| --- | --- | --- | --- | --- | --- | --- | --- | --- | --- | --- | --- | --- | --- | --- | --- | --- | --- | --- | --- |
| 334.91 | 89.15 | 26.65 | 5.23 | 36 | 1.5 | 1.5 | 81.4 | 1.25 | 2.12 | – | – | – | – | – | O=C1N[C@@H](CO)C(=O)N2C[C@H](O)C[C@@H]12 | Active | Active | Active | – |
| – | – | – | – | – | – | – | – | – | – | 3 to 35 | 113 | 2.11 | 50.1 | 85.9 | CC(C)[C@H](N)C(=O)OC[C@@H]1NC(=O)[C@@H]2C[C@@H](O)CN2C1=O | – | – | – | Active |
